Source: ChEMBL document CHEMBL2057168, “(1aR,5aR)1a,3,5,5a-Tetrahydro-1H-2,3-diaza-cyclopropa[a]pentalene-4-carboxylic acid (MK-1903): a potent GPR109a agonist that lowers free fatty acids in humans” (J Med Chem, 2012)
Active and inactive are the calls of the source. The rule behind the calls is not given here.

Legend:
[1] = AUC (0 to 24 hrs) in human at titreated po dose administered from day 1 to 4 followed by 200 mg, po QD administered up to day 11 measured on day 4; assay type: ADME, organism-based; set-up: dose 200 mg, time < 24 hr, route oral; conditions: plasma
Outline: (§1)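 Double-blind, placebo-controlled, randomized dose-escalation study in healthy male volunteers, six cohorts of eight (six active, two placebo). Oral dose on day 1, two-day washout, then dosing days 4–11; the 200 mg qd cohort was titrated over days 1–4. Venous blood taken predose and at 0.5–12 h on days 1, 4 and 11; plasma drug measured. τ 12 h (bid), 24 h (qd), 8 h (tid), 6 h (qid).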

[2] = target: T1, Cytochrome P450 2C8 (Homo sapiens, UniProt P10632); assay: Activity at CYP2C8; assay type: ADME
T1 sequence (P10632 whole entry): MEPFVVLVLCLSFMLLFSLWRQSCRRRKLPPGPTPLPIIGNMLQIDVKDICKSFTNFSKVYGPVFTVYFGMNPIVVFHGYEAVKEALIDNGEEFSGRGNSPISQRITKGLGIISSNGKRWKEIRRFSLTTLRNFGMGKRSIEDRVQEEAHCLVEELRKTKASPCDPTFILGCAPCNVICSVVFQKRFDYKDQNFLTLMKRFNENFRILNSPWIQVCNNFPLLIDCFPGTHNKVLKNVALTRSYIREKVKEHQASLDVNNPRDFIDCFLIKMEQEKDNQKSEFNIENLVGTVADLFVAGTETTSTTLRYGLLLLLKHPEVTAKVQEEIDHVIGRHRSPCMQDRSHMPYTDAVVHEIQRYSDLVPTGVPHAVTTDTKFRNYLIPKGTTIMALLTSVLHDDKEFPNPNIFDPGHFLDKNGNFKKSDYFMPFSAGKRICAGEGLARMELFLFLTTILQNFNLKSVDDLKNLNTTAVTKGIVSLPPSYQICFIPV

[3] = AUC (0 to 12 hrs) in human at 50 mg, po BID administered on day 1 followed by 2-day wash out period after which dosing continued up to day 11 measured on day 11; assay type: ADME, organism-based; set-up: dose 50 mg, time < 12 hr, route oral; conditions: plasma; outline: as §1
[4] = Oral bioavailability in mouse; assay type: ADME, organism-based; conditions: in vivo
[5] = Cmin in human at 150 mg, po TID administered on day 1 followed by 2-days wash out period after which dosing continued up to day 11 measured on day 1 at 8 hrs; assay type: ADME, organism-based; conditions: in vivo, read-out: Cmin
Outline: (§2)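 Healthy male volunteers took part in a double-blind, randomized, placebo-controlled dose-escalation study, with cohorts of 8 (6 on drug, 2 on placebo). Each subject got an oral dose on day 1, then a 2-day washout, then dosing on days 4–11. The 200 mg qd group was titrated over days 1–4. Venous plasma was sampled predose and 0.5–12 h postdose on days 1, 4 and 11, and predose on days 5–10 for troughs.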

[6] = Volume of distribution in dog; assay type: ADME, organism-based, Canis lupus familiaris; conditions: in vivo
[7] = system: Homo sapiens; assay: Antidyslipidemic activity in human assessed as decrease in free fatty acid level 150 mg, po TID administered on day 1 followed by 2-days wash out period after which dosing continued up to day 11 measured on day 4 and 11; assay type: functional, organism-based
Outline: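 Healthy male volunteers in a randomized, double-blind, placebo-controlled multiple-dose study, six active and two placebo subjects per cohort. Oral dosing on day 1, two-day washout, then days 4–11, with titration over days 1–4 for the qd arm.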

[8] = Cmin in human at 150 mg, po BID administered on day 1 followed by 2-day wash out period after which dosing continued up to day 11 measured on day 4 at 12 hrs; assay type: ADME, organism-based; conditions: in vivo, read-out: Cmin; outline: as §2
[9] = Cmax in human at 50 mg, po BID administered on day 1 followed by 2-day wash out period after which dosing continued up to day 11 measured on day 4; assay type: ADME, organism-based; set-up: dose 50 mg, route oral; conditions: in vivo; outline: as §2
[10] = Cmax in human at 100 mg, po BID administered on day 1 followed by 2-day wash out period after which dosing continued up to day 11 measured on day 4; assay type: ADME, organism-based; set-up: dose 100 mg, route oral; conditions: in vivo; outline: as §1
[11] = AUC (0 to 12 hrs) in human at 100 mg, po BID administered on day 1 followed by 2-day wash out period after which dosing continued up to day 11 measured on day 1; assay type: ADME, organism-based; set-up: dose 100 mg, time < 12 hr, route oral; conditions: plasma; outline: as §1

O=C(O)c1n[nH]c2c1C[C@H]1C[C@@H]21
AUC at 24 h [1]: 0.114 µM·h | Activity [2]: Not Active | AUC at 12 h [3]: 0.0254 µM·h | bioavailability [4]: 40% | concentration at 8 h [5]: 0.869 nM | Vd [6]: 0.41 L/kg | Activity [7]: Active | concentration at 12 h [8]: 0.241 nM | Cmax [9]: 12.3 nM | Cmax [10]: 33.1 nM | AUC at 12 h [11]: 0.0728 µM·h
